Test results: ChEMBL document CHEMBL4665634, “Inhibiting Aβ toxicity in Alzheimer's disease by a pyridine amine derivative” (Eur J Med Chem, 2019)
Activity calls are given as the source filed them. No cut-off for these calls is given here.

Experiments:
[1] = molecular target: T1, Amyloid-beta precursor protein (Homo sapiens, UniProt P05067); test: Inhibition of amyloid beta (1 to 42)-induced paralysis in transgenic Caenorhabditis elegans GMC101 L3 expressing human amyloid beta (1 to 42) assessed as reduction in fluorescence intensity at 100 uM incubated for 2 days by fluorescence based confocal microscopic analysis relative to control; settings: time 2.0 day
T1 sequence (P05067 whole entry): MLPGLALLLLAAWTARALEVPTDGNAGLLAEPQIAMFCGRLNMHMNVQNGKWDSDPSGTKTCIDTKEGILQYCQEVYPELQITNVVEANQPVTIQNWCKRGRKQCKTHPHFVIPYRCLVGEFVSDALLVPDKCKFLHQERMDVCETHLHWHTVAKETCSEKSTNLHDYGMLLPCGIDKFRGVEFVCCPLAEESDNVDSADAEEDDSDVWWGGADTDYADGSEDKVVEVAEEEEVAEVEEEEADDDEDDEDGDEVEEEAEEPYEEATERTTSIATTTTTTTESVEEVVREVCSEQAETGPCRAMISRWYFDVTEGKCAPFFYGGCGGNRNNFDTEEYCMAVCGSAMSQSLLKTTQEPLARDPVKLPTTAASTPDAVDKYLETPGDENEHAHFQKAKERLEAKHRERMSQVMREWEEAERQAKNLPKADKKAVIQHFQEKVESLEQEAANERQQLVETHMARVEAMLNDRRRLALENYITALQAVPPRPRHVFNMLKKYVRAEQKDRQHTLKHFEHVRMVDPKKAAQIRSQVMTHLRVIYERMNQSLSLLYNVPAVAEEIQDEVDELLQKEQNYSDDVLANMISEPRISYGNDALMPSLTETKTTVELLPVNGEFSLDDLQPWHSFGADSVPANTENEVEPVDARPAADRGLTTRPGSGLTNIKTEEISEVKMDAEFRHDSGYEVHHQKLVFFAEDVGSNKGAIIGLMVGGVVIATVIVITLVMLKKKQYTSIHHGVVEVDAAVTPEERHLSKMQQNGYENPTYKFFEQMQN
In short: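 GMC101 L3 worms kept on compound plates (50, 100 µM) at 25 °C for 2 days, mounted on 2% agarose pads. GFP imaged by confocal microscopy at ex 488/em 500–530 nm and intensity quantified. Two experiments, 15 worms per group.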

[2] = molecular target: T1, Amyloid-beta precursor protein; test: Inhibition of amyloid beta (1 to 42)-induced paralysis in transgenic Caenorhabditis elegans CL4176 L3 expressing human amyloid beta (1 to 42) assessed as reduction in fluorescence intensity at 50 to 200 uM incubated for 2 days by thiofavin-T based fluorescence microscopic analysis; settings: dose microM 50-200, time 2.0 day
In short: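 CL4176 L3 worms kept on compound plates (50, 100, 200 µM) at 25 °C for 2 days. Stained with ThT (10 µM) for 5 min, held 2 h on NGM without OP50, then mounted on 2% agarose pads. Fluorescence imaged at ex 488/em 500–530 nm, in triplicate with 15–20 worms per group.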

Caenorhabditis elegans [3] = test: Reduction in less than 55 kDa amyloid beta species expression in Caenorhabditis elegans CL4176 at 50 uM after 48 hrs by Western blot analysis; assay type: functional
In short: (§1)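 CL4176 raised on plates with compound (50 µM) at 15 °C to L3, then kept at 25 °C for 2 days. Worms sonicated in 0.1 M phosphate buffer, 16 µg protein run on 12% SDS-PAGE and blotted to PVDF. Probed with 6E10 (1:1000) and HRP anti-mouse secondary, with β-actin as the loading control.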

Caenorhabditis elegans [4] = test: Reduction in 12 kDa amyloid beta species expression in Caenorhabditis elegans CL4176 at 50 uM after 48 hrs by Western blot analysis; assay type: functional; in short: as §1
Caenorhabditis elegans [5] = test: Reduction in 16 kDa amyloid beta species expression in Caenorhabditis elegans CL4176 at 50 uM after 48 hrs by Western blot analysis; assay type: functional; in short: as §1
Caenorhabditis elegans [6] = test: Reduction in amy-1 mRNA expression in Caenorhabditis elegans CL4176 at 50 to 100 uM after 48 hrs by qRT-PCR analysis; assay type: functional; settings: dose microM 50-100, time 48.0 hrs
In short: (§2)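 CL4176 worms treated with compound at 25 °C for 48 h (50, 100 µM for amy-1). RNA extracted with Trizol, cDNA made, EvaGreen qRT-PCR run for 40 cycles (95 °C 5 s, 60 °C 5 s). Normalized to ama-1 by the 2^−ΔΔCt method. Three independent preparations, samples in triplicate.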

Caenorhabditis elegans [7] = test: Antioxidant activity in Caenorhabditis elegans CL4176 assessed as effect on ROS production at 100 uM and 15 to 25 degreeC after 48 hrs by H2DCF-DA probe based fluorescence assay ( Rvb = 33.68 %); assay type: functional
Caenorhabditis elegans [8] = test: Antioxidant activity in Caenorhabditis elegans CL4176 assessed as effect on juglone-induced ROS level by measuring relative fluorescence intensity at 50 uM and 15 to 25 degreeC after 48 hrs by H2DCF-DA probe based fluorescence assay ( Rvb = 74.23 %); assay type: functional
Caenorhabditis elegans [9] = test: Antioxidant activity in Caenorhabditis elegans CL4176 assessed as effect on juglone-induced ROS level by measuring relative fluorescence intensity at 100 uM and 15 to 25 degreeC after 48 hrs by H2DCF-DA probe based fluorescence assay ( Rvb = 74.23 %); assay type: functional
Caenorhabditis elegans [10] = test: Effect on sod-3 mRNA expression in Caenorhabditis elegans CL4176 at 50 uM by qRT-PCR analysis; assay type: functional
In short: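 CL4176 qRT-PCR of skn-1 or sod-3. RNA extracted with Trizol, EvaGreen qRT-PCR run for 40 cycles (95 °C 5 s, 60 °C 5 s). Normalized to ama-1 by the 2^−ΔΔCt method. Three independent RNA/cDNA preparations, run in triplicate.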

Caenorhabditis elegans [11] = test: Upregulation of hsf-1 mRNA expression in Caenorhabditis elegans CL4176 at 50 uM by qRT-PCR analysis relative to control; assay type: functional; in short: as §2
Caenorhabditis elegans [12] = test: Upregulation of hsp-16.2 mRNA expression in Caenorhabditis elegans CL4176 at 50 uM by qRT-PCR analysis relative to control; assay type: functional; in short: as §2
Caenorhabditis elegans [13] = test: Upregulation of hsp-60 mRNA expression in Caenorhabditis elegans CL4176 at 50 uM by qRT-PCR analysis relative to control; assay type: functional; in short: as §2
Caenorhabditis elegans [14] = test: Induction of HSP expression in Caenorhabditis elegans; assay type: functional
Caenorhabditis elegans [15] = test: Inhibition of AChE in Caenorhabditis elegans CL4176 assessed as enzyme activity at 25 uM after 48 hrs by DTNB reagent based colorimetric analysis (reference value: 272.49 +/- 14.6 units/L)
In short: (§3)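 Transgenic CL4176 worms kept on NGM plates with compound (0, 25, 50, 100 µM) at 25 °C for 48 h. Lysates made by sonication in 0.1 M phosphate buffer pH 7.4 and centrifuged at 13000 rpm for 5 min. AChE activity in the supernatant was measured with a kit, read as absorbance at 412 nm, given in Units/L normalized to protein concentration, mean ± S.D.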

Caenorhabditis elegans [16] = test: Inhibition of AChE in Caenorhabditis elegans CL4176 assessed as enzyme activity at 50 uM after 48 hrs by DTNB reagent based colorimetric analysis (reference value: 272.49 +/- 14.6 units/L); in short: as §3
Caenorhabditis elegans [17] = test: Inhibition of AChE in Caenorhabditis elegans CL4176 assessed as enzyme activity at 100 uM after 48 hrs by DTNB reagent based colorimetric analysis (reference value: 272.49 +/- 14.6 units/L); in short: as §3
Caenorhabditis elegans [18] = test: Effect on ace-1 mRNA expression in Caenorhabditis elegans CL4176; assay type: functional
Mus musculus [19] = test: Cognitive enhancing effect in APP/PS1 double mutant-transgenic C57BL/6 mouse model assessed as effect on escape latency time at 1 mg/kg, iv measured on day 5 by Morris water maze test (reference value: 50.08 +/- 17.95 sec); assay type: functional; settings: time 5 day
Mus musculus [20] = test: Cognitive enhancing effect in APP/PS1 double mutant-transgenic C57BL/6 mouse model assessed as time spent on target quadrant at 1 mg/kg, iv measured on day 6 by Morris water maze test (reference value: 11.77 +/- 5.28 sec); assay type: functional; settings: time 6 day
Mus musculus [21] = test: Cognitive enhancing effect in APP/PS1 double mutant-transgenic C57BL/6 mouse model assessed as increase in number of hidden escape platform crossings at 1 mg/kg, iv; assay type: functional, organism-based
Caenorhabditis elegans [22] = test: Reduction in Amyloid-beta deposits in transgenic Caenorhabditis elegans CL4176 using anti-Abeta 6E10/rhodamine-phalloidin at 50 to 100 uM after 48 hrs by immunostaining; assay type: functional; settings: dose microM 50-100, time 48.0 hrs
In short: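 CL4176 L3 worms kept on compound plates (50, 100 µM) at 25 °C for 2 days. Fixed in 4% paraformaldehyde and permeabilized with 1% Triton X-100. Stained with 6E10 plus Alexa Fluor 488 secondary and rhodamine-phalloidin (1:4000). Confocal imaging at ex 488/em 500–530 nm and ex 543/em 565–605 nm.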

Caenorhabditis elegans [23] = test: Protection against oligomycin-induced mitochondrial stress in Caenorhabditis elegans CL4176 assessed as effect oxygen consumption rate at 100 uM after 48 hrs by seahorse XFe24 analyser based assay

## Oc1cc(CN(Cc2ccccn2)Cc2ccccn2)cc(C[P+](c2ccccc2)(c2ccccc2)c2ccccc2)c1.[Br-]
[1]
  inhibition: 20%
[2]
  inhibition: Active
Caenorhabditis elegans [3]
  Activity: Active
Caenorhabditis elegans [4]
  Activity: Active
Caenorhabditis elegans [5]
  Activity: Active
Caenorhabditis elegans [6]
  Activity: Active
Caenorhabditis elegans [7]
  Activity: 21.72%
Caenorhabditis elegans [8]
  Activity: 48.97%
Caenorhabditis elegans [9]
  Activity: 28.14%
Caenorhabditis elegans [10]
  Activity: inactive
Caenorhabditis elegans [11]
  fold change (FC): 1.55
Caenorhabditis elegans [12]
  fold change (FC): 2.15
Caenorhabditis elegans [13]
  fold change (FC): 1.59
Caenorhabditis elegans [14]
  Activity: Active
Caenorhabditis elegans [15]
  Activity: 248 U/L
Caenorhabditis elegans [16]
  Activity: 166 U/L
Caenorhabditis elegans [17]
  Activity: 135 U/L
Caenorhabditis elegans [18]
  Activity: inactive
Mus musculus [19]
  Time: 34.25 s
Mus musculus [20]
  Time: 17.2 s
Mus musculus [21]
  Activity: Active
Caenorhabditis elegans [22]
  Activity: Active
Caenorhabditis elegans [23]
  Activity: Active
